# Screens (PubChem)
# Hits are enriched below; roughly 3.6% of the tested compounds scored in any of these assays.
# PolyA inhibitor – yeast polyadenylation inhibition | S. cerevisiae SKY197-pL101 polyadenylation reporter, beta-gal luminescence; efflux-impaired pdr1/pdr3 knockout yeast; score 100 = 6 SD above DMSO | activity score, % at 12 µM | 0.02% of 300,000 active;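 active means lowest replicate activity score at least 50, where 100 means six control SD above control mean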;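 further: yeast exposed to compound for 9 h at 30 °C; higher score means more reporter readthrough which indicates perturbed polyadenylation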
# AHR activator – activates the human aryl hydrocarbon receptor; P35869; AHR-responsive luciferase reporter cells, luminescence; activation, % at 5 µM; 2.5% of 320,000 active; in the data active means activation above about 47%;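 further: 0% = vehicle wells and 100% = reference agonist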
# Target sequence (P35869 whole entry, looked up): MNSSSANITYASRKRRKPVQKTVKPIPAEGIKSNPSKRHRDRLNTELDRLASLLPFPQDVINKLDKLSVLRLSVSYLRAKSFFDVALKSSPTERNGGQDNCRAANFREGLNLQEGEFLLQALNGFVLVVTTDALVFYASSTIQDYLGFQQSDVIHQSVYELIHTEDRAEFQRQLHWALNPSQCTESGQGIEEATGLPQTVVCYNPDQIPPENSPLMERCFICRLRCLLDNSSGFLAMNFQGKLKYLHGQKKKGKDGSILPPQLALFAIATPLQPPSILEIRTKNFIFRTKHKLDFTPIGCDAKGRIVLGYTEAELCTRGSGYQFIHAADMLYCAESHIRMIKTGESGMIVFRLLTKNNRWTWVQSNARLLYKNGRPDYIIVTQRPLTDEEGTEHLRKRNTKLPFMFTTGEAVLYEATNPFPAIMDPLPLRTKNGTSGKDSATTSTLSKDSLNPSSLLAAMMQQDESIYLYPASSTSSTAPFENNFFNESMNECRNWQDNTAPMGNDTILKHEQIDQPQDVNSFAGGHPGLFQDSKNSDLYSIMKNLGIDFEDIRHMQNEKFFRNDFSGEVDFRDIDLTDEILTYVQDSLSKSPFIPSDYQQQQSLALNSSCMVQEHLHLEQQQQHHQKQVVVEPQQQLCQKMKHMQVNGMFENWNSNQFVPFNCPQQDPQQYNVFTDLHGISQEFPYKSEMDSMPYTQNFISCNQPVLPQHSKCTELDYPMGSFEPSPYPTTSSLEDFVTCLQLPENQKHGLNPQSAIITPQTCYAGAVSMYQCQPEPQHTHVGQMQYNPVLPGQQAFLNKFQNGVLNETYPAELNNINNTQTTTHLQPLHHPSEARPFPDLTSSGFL
# PERK inh – human PERK inhibition, primary cell-based screen. inhibition, % at 5.6 µM. 0.17% of 220,000 active. CHO PERK-DD fusion, SEAP luminescence translation reporter. Q9NZJ5;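 active means inhibition above the mean inhibition of all tested compounds plus 3 SD, set separately per screening campaign, cut at about 2.9% in these data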;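 further: PERK kinase domain activated by AP20187 dimerizer at 100 nM; 0% = DMSO with dimerizer and 100% = rapamycin at 8.4 µM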
# STAT3 act-1 – activators of IL-6 induced STAT3 signaling; U3A cells, IL-6 STAT3-luciferase reporter, luminescence; 100% = signal with IL-6 EC80 alone; activation (% of control), % at 5.6 µM; 0.91% of 190,000 active;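 active means activation above the screen-wide mean of compound activation plus 3 SD, cut at about 130% in these data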;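 further: 0% = background luminescence of wells with medium and substrate only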
#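 Material: STAT3-luciferase reporter U3A cells. Controls: IL-6-treated wells, 100% activation. Read-out: % activation versus median of IL-6-stimulated wells. Probe or stimulus: IL-6 stimulus at 33 ng/mL final. Timing: compound 1 h, then IL-6 6 h at 37 °C. Signal: reporter luminescence signal.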
# HSF1 inh – HSF1 inhibition | activity change, negative = inhibition, % at 7.5 µM (by protocol) | 0.77% of 300,000 active | AID 2098 | NIH3T3-HGL HSE-luciferase, MG132-induced, luminescence 8 h; active compounds read low;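 active means more than half of replicate wells show activity change below -50%, luminescence cut by over half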;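 further: luciferase reports HSF-1 transcriptional activity via heat shock element; 0% = median of DMSO wells and -100% = zero luminescence signal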
# Hsp70 activator – transcriptional activators of Hsp70; activation, % at 10 µM; HeLa Hsp70 promoter luciferase reporter, luminescence; scaled: vehicle 0, proteasome-inhibitor control 100%; AID 1203; 0.04% of 200,000 active;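 active means activation above the mean across all tested compounds plus 3 SD, cutoff set per campaign, cut at about 5.5% in these data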;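 further: 100% = MG132 at 30 µM as the positive control and 0% = DMSO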
# STAT3 act-2 – confirmation of STAT3 signaling activators. shares compounds with STAT3 act-1. U3A STAT3-luciferase reporter, IL-6 potentiation, luminescence; U3A cells lack STAT1; 100 means same as IL-6 alone. potentiation (% of control), % at 5.7 µM. 64% of 1,200 active;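 active means percent activation of the STAT3 luciferase reporter above a set limit taken from the earlier primary screen, cut at about 130% in these data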;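 further: 0% = background signal of medium plus substrate and 100% = median of IL-6 with DMSO wells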
# NFkB act 2 – activates NF-kappaB, counter-screen to STAT3 activators. shares compounds with STAT3 act-1. human cells, NF-kappaB reporter activation. activation (% of control), % at 5.7 µM. 11% of 1,200 active; in the data active means activation above about 120%;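 further: reporter induced by TNF-alpha stimulation; 100% = median of stimulated DMSO wells and 0% = no signal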
# STAT1 act – activates STAT1, counter-screen to STAT3 activators; NIH 3T3 STAT1-luciferase reporter, IFN-gamma, luminescence; shares compounds with STAT3 act-1; 13% of 1,200 active; activation (% of control), % at 5.7 µM;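 active means activation above the solvent-only control well mean plus 3 SD, set per screening run, cut at about 120% in these data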;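 further: 100% = IFN-gamma with DMSO median signal so 100% means no change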
# Starred values were filed as active, the others as inactive; ? = inconclusive; . = not tested or not shown.
SMILES,PolyA inhibitor,AHR activator,PERK inh,STAT3 act-1,HSF1 inh,Hsp70 activator,STAT3 act-2,NFkB act 2,STAT1 act
COc1cccc(-c2nc(Oc3cccc(C)c3C)c3ccccc3n2)c1O,2,20,0,140*,-7,0,136*,98,95
O=C(O)c1cc(N/N=C/c2ccc3c(c2)OCO3)ccc1Cl,22,7,1,122,-7,0,.,.,.
Cc1ccc2cccc(N=Cc3c(C)[nH]n(-c4ccccc4)c3=O)c2n1,-38,38,0,137*,2,0,135*,107,110
CCOc1cc(N2CCOCC2)c(OCC)cc1NC(=O)CN1C(=O)N(C)C2(CCCCC2)C1=O,.,3,.,.,.,.,.,.,.
COc1ccccc1-n1c(SCC(=O)NC2CC2)nc2ccccc2c1=O,.,1,.,.,.,.,.,.,.
N#C/C(=C\Nc1ccccc1O)c1nc2ccccc2o1,-22,34,1,165*,?,0,183*,108,106
CCN(CC)S(=O)(=O)c1cc(NC(=O)C(C)N2CCc3ccccc32)ccc1C (stereo unspecified),-4,10,-1,142*,-1,0,141*,107,105
Cc1ccccc1NC(=O)c1ccccc1NC(=O)c1ccco1,-5,26,-1,101,-4,-1,.,.,.
O=C(c1ccccc1)c1nn(-c2ccc(Cl)cc2)cc1C(=O)c1cc2ccccc2oc1=O,8,8,0,136*,3,0,121,102,105
Cc1[nH]n(-c2ccccc2)c(=O)c1/C=N/NC(=O)COc1ccccc1[N+](=O)[O-],1,9,0,90,9,0,.,.,.
NC(=O)c1c(NC(=O)c2ccccc2Cl)sc2c1CCC2,-11,35,.,.,-3,.,.,.,.
Cc1nn(-c2ccccc2)c2sc(C(=O)N3CCOCC3)cc12,-10,78*,0,177*,10,0,189*,129*,135*
NS(=O)(=O)c1ccc(CCNc2nc3c(-c4cccc(F)c4)nnn3c3ccccc23)cc1,12,37,0,137*,-5,-1,144*,98,110
CC(=O)n1cc(C(C[N+](=O)[O-])SCCN)c2ccccc21 (stereo unspecified),-94,51*,0,141*,14,0,138*,113,98
Cc1cccc(-c2nnn3c2nc(NCCc2ccc(S(N)(=O)=O)cc2)c2ccccc23)c1,3,50*,0,145*,-7,0,155*,102,112
CCOC(=O)Cn1c(=O)c(-c2ccccc2NCc2ccccc2)nc2ccccc21,13,20,1,136*,-2,0,127,98,95
Cc1ccc(C(=O)OCC(=O)N(CC(C)C)c2c(N)n(Cc3ccccc3)c(=O)[nH]c2=O)s1,-5,-1,.,.,0,.,.,.,.
COc1ccc(COc2cc(-c3cccc(OC)c3)nc3ccc(NC(=O)c4ccc(N(C)C)cc4)cc23)cc1,0,14,-1,136*,-21,0,92,99,104
Cn1[nH]c(CSc2ccc(Cl)cc2)cc1=O,8,1,1,97,10,0,.,.,.
CCN(CC(=O)Nc1ccc(NC(C)=O)cc1)C(=O)CC1OC(=O)c2ccccc21 (stereo unspecified),-15,5,.,.,-7,.,.,.,.
CCCc1cc(C(=O)Nc2cc(OC)c(Cl)cc2OC)no1,-1,62*,0,166*,2,0,162*,103,103
O=C1c2ccccc2C(Nc2ccccc2)N1Cc1ccc2c(c1)OCO2 (stereo unspecified),5,4,-1,.,15,.,.,.,.
COCCNC(=O)C(=O)NNC(=O)c1ccccc1OC,-10,24,1,142*,8,0,137*,109,103
O=C(Nc1nc(-c2ccccc2)cs1)c1ccc(S(=O)(=O)N2CCc3ccccc32)cc1,-6,45,0,97,-5,0,.,.,.
COc1ccc(/C=N/NC(=O)c2ccc3c(c2)OCO3)cc1,-9,13,.,.,-3,.,.,.,.
SMILES,PolyA inhibitor,AHR activator,PERK inh,STAT3 act-1,HSF1 inh,Hsp70 activator,STAT3 act-2,NFkB act 2,STAT1 act
CC(=O)N1CCc2[nH]c3ccc(C)cc3c2C1,-8,22,.,.,0,.,.,.,.
C=CCn1c(SCC)nc2sc3c(c2c1=O)CCc1ccccc1-3,-7,18,0,137*,-4,0,113,104,100
COC(=O)c1cc2c(C)nn(-c3ccccc3)c2s1,-7,7,1,158*,1,0,139*,107,112
COc1ccc2c(c1O)-c1ccccc1CCN(C)C2,-20,-1,0,.,-5,0,.,.,.
Cc1ccc(C)c(/C=N/Nc2ccccn2)c1,-35,25,0,140*,-1,0,127,106,128*
COc1ccc2cc(CCNS(=O)(=O)c3c(C)cc(C)cc3C)c(=O)[nH]c2c1,8,-2,.,.,-7,.,.,.,.
O=C(Nc1nccs1)c1ccc(Br)s1,5,12,.,.,15,.,.,.,.
Oc1ccc(Cl)cc1-c1cc(-c2ccccc2)n[nH]1,15,66*,1,148*,-3,0,142*,114,125*
c1ccc(-c2ncc3ccccn23)cc1,-7,11,2,.,9,.,.,.,.
COC(=O)C1=C(NC(=O)c2ccc(Br)cc2)CCS1,-14,22,2,146*,-6,0,133*,108,108
CCn1c(/C=C2\C(=O)N(C)c3ccccc32)nc2ccccc2c1=O,-3,32,0,137*,4,0,131,111,109
Cc1cc(OC(=O)c2ccccc2Br)c([N+](=O)[O-])c(=O)[nH]1,-21,0,.,.,-3,.,.,.,.
Cc1ccccc1NC(=O)Cc1c[nH]c2ccccc12,0,13,.,.,6,.,.,.,.
COc1ccc(CCNC(=O)CCC(=O)N2CCOc3ccc(Cl)cc32)cc1OC,-12,0,.,.,9,.,.,.,.
COC(=O)C1=C(N)N(c2ccccc2F)C2=C(C(=O)CC(C)(C)C2)C1c1ccc(OC)c(OC)c1 (stereo unspecified),-33,8,-1,100,3,0,.,.,.
